Assay [1] can be described thus: Cytotoxicity against mouse 26-L5 cells by MTT assay. Format: functional. As to conditions: read-out: ED50 (the source's name). The method, boiled down:
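Murine colon 26-L5 carcinoma cells grown in RPMI-1640 with 10% fetal calf serum, 0.1% NaHCO3 and 2 mM glutamine. MTT assay compared viability in the presence and absence of agents, giving ED50 values. Positive controls were 5-fluorouracil and curcumin.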
A general note: Tetrazolium dyes change colour on reduction, which living cells bring about.

The next assay has as its system HT-1080. As to the kind of experiment: Cytotoxicity against human HT1080 cells by MTT assay. The conditions noted are these: read-out: ED50 (the source's name). Format: functional. In outline:
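Human HT-1080 fibrosarcoma cells kept in Eagle's minimum essential medium with 10% fetal calf serum, 0.1% NaHCO3 and 2 mM glutamine. Viability with and without test agents was read by standard MTT assay, and ED50 was reported. 5-Fluorouracil and curcumin served as positive controls.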

`COc1cc2c(c3c1C(=O)CC(c1ccc(O)cc1)O3)[C@@H]1C[C@H](CCc3ccc(O)cc3)O[C@@H]1O2` (stereo in doubt; 12) [NEOCALYXIN A]: the EC50 in assay [1] (Mus musculus) was over 100 µM; in the assay with HT-1080 (Homo sapiens, HT-1080), 10.7 µM.
As to `COc1cc(O)c([C@@H]2C[C@H](CCc3ccc(O)cc3)O[C@@H](c3ccc(O)cc3)C2)c(O)c1C(=O)/C=C/c1ccc(O)cc1` [EPICALYXIN F], the EC50 is 0.89 µM in assay [1] (Mus musculus) and 1.71 µM with HT-1080 (Homo sapiens, HT-1080).
Regarding `COc1cc2c(c3c1C(=O)CC(c1ccc(O)cc1)O3)[C@@H]1C[C@H](CCc3ccc(O)cc3)O[C@H](c3ccc(O)cc3)[C@H]1[C@H](c1ccc(O)cc1)O2` (mixture of isomers) [CALYXIN J], the EC50 in assay [1] was 13.7 µM; in the assay on HT-1080, 0.32 µM.
Take `COc1cc2c(c3c1C(=O)CC(c1ccc(O)cc1)O3)[C@@H]1C[C@H](CCc3ccc(O)cc3)O[C@@H]1O2` (stereo in doubt; 13) [NEOCALYXIN A]: the EC50 in assay [1] was found to be 78 µM; with HT-1080, 20.2 µM.
Take `COc1cc(O)c2c(c1C(=O)/C=C/c1ccc(O)cc1)O[C@H](c1ccc(O)cc1)[C@@H]1[C@@H](c3ccc(O)cc3)O[C@@H](CCc3ccc(O)cc3)C[C@@H]21` [EPICALYXIN I]: the EC50 in assay [1] (Mus musculus) was 12.1 µM; in the assay on HT-1080 (Homo sapiens, HT-1080), 5.88 µM.
With `COc1cc(O)c([C@@H]2C[C@H](CCc3ccc(O)cc3)O[C@@H](c3ccc(O)cc3)C2)c2c1C(=O)CC(c1ccc(O)cc1)O2` (some centres not stated) [CALYXIN G], the EC50 was 42.2 µM in assay [1] (Mus musculus) and 25.9 µM in the assay on HT-1080 (Homo sapiens, HT-1080).
Turning to `COc1cc(O)c2c(c1C(=O)/C=C/c1ccc(O)cc1)O[C@@H](c1ccc(O)cc1)[C@@H]1[C@@H](c3ccc(O)cc3)O[C@@H](CCc3ccc(O)cc3)C[C@@H]21` [CALYXIN I], the EC50 is 8.39 µM in assay [1] (Mus musculus) and 9.08 µM in the assay with HT-1080 (Homo sapiens, HT-1080).
Taken in the same sequence, the figures for `COc1cc(/C=C/C(=O)CC(=O)/C=C/c2ccc(O)c(OC)c2)ccc1O` [CURCUMIN] were 23.2 µM and 23.4 µM.
As to `COc1cc(O)c([C@@H]2C[C@H](CCc3ccc(O)cc3)O[C@H](c3ccc(O)cc3)C2)c2c1C(=O)CC(c1ccc(O)cc1)O2` (stereo in doubt; 4) [CALYXIN K], the EC50 in assay [1] was 33 µM; with HT-1080 it was 4.75 µM.
For the compound `COc1cc(O)c2c(c1C(=O)/C=C/c1ccc(O)cc1)O[C@@H](c1ccc(O)cc1)C[C@H]2C[C@@H](O)CCc1ccc(O)cc1` [CALYXIN L], the EC50 in assay [1] (Mus musculus) was 28.2 µM; in the assay on HT-1080 (Homo sapiens, HT-1080), 44.3 µM.
For the compound `COc1cc(O)c([C@@H]2C[C@H](CCc3ccc(O)cc3)O[C@H](c3ccc(O)cc3)C2)c(O)c1C(=O)/C=C/c1ccc(O)cc1` [CALYXIN B], the EC50 was 10.4 µM in assay [1] (Mus musculus) and 10.4 µM in the assay on HT-1080 (Homo sapiens, HT-1080).
For the compound `COc1cc(O)c([C@@H]2C[C@H](CCc3ccc(O)cc3)O[C@H](c3ccc(O)cc3)C2)c2c1C(=O)CC(c1ccc(O)cc1)O2` (stereo in doubt; 3) [CALYXIN K], the EC50 in assay [1] was determined as 7.73 µM; in the assay on HT-1080 (Homo sapiens, HT-1080), 5.09 µM.
On to `O=c1[nH]cc(F)c(=O)[nH]1` [FLUOROURACIL], for which the EC50 in assay [1] (Mus musculus) was found to be 0.53 µM; in the assay with HT-1080 (Homo sapiens, HT-1080), 8 µM.
`COc1cc2c(c3c1C(=O)CC(c1ccc(O)cc1)O3)[C@@H]1C[C@H](CCc3ccc(O)cc3)O[C@H](c3ccc(O)cc3)[C@H]1[C@H](c1ccc(O)cc1)O2` (stereo in doubt; 7) [CALYXIN J]: the EC50 in assay [1] (Mus musculus) stood at 23.2 µM; in the assay on HT-1080 it was 8.19 µM.
As for `COc1cc2c(c3c1C(=O)CC(c1ccc(O)cc1)O3)[C@H](C[C@@H](O)CCc1ccc(O)cc1)C[C@H](c1ccc(O)cc1)O2` (mixture of isomers), the EC50 in assay [1] (Mus musculus) was 42.1 µM; with HT-1080 (Homo sapiens, HT-1080), 10.1 µM.
For `COc1cc(O)c(C(/C=C/c2ccc(O)cc2)C[C@@H](O)CCc2ccc(O)cc2)c2c1C(=O)CC(c1ccc(O)cc1)O2` (some centres not stated) [CALYXIN E], the EC50 in assay [1] (Mus musculus) was determined as 98.1 µM; in the assay with HT-1080 (Homo sapiens, HT-1080), 21.7 µM.

The record behind these values is ChEMBL document CHEMBL1155709, “Eleven novel diarylheptanoids and two unusual diarylheptanoid derivatives from the seeds of Alpinia blepharocalyx” (2001).
